Experimental data reported in paper PMC3790647 (Clinical cancer research : an official journal of the …, 2013).

Experiments:
[1] = system: HDAC enzyme; assay: Cellular HDAC enzyme activity assay in patient blood cells; assay type: in vivo, human; settings: plasma concentration, 2 hour post-dose on day 1, all dose levels, Hill model
How it was run: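 Whole citrate blood (1 ml) was incubated 2 h at 37°C with fluorogenic substrate Boc-K(Ac)-AMC, then erythrocytes were lysed and cells stored at −80°C. Developer reagent lysed cells and released fluorescence from the deacetylated substrate, read by fluorimetry. Untreated control was set as 100% activity and 10 μM trichostatin A as 100% inhibition. Sampling: C1D1 pre-dose, 2, 5, 8, 24 h; C1D5; C4D5.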

[2] = system: histone H4 acetylation; assay: Histone H4 acetylation in PBMC by Western blotting; assay type: in vivo, human; settings: 800 mg dose level
[3] = system: patients with advanced solid tumors; assay: Safety and tolerability, first-in-human dose escalation; assay type: in vivo; settings: for Total number of AEs at each dose level: treatment-related clinical AEs
How it was run: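 Open-label 3+3 escalation: oral once-daily dosing on days 1–5 every 14 days at 100, 200, 400, 600 and 800 mg, with 3–6 patients per level and 4 cycles. Adverse events were graded by NCI-CTC-AE v3.0 from first dose to 30 days after last dose. DLTs were assessed over the first 14 days. Evaluable patients had five consecutive doses plus safety evaluations over nine days.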

[4] = system: multiple myeloma cells; settings: cited from earlier work
[5] = first 4 treatment cycles, 68 cycles

## CN(C)Cc1ccc(S(=O)(=O)n2ccc(/C=C/C(=O)NO)c2)cc1 [resminostat]
[1]
  Resminostat concentration at 50% of HDAC enzyme inhibition: 306 ng/mL
[2]
  Median increase of histone H4 acetylation level: 10 fold
[3]; 100 mg (N=3), grade 1
  Dysgeusia, treatment-related, patients by maximum grade: 1
  Fatigue, treatment-related, patients by maximum grade: 1
[3]; 100 mg (N=3)
  Total number of AEs at each dose level: 2
[3]; 200 mg (N=3), grade 1
  Nausea, treatment-related, patients by maximum grade: 1
[3]; 200 mg (N=3), grade 2
  ALT increase, treatment-related, patients by maximum grade: 1
[3]; 200 mg (N=3)
  Total number of AEs at each dose level: 2
[3]; 400 mg (N=3), grade 1
  Arrhythmia, treatment-related, patients by maximum grade: 1
  Thrombocytopenia, treatment-related, patients by maximum grade: 1
[3]; 400 mg (N=3), grade 2
  Nausea, treatment-related, patients by maximum grade: 2
[3]; 400 mg (N=3)
  Total number of AEs at each dose level: 4
[3]; 600 mg (N=3), grade 1
  Anorexia, treatment-related, patients by maximum grade: 1
  Depression, treatment-related, patients by maximum grade: 1
  Diarrhea, treatment-related, patients by maximum grade: 1
  Dysgeusia, treatment-related, patients by maximum grade: 1
  Fatigue, treatment-related, patients by maximum grade: 1
  Nausea, treatment-related, patients by maximum grade: 3
  Vomiting, treatment-related, patients by maximum grade: 2
[3]; 600 mg (N=3), grade 2
  Anemia, treatment-related, patients by maximum grade: 1
  Fatigue, treatment-related, patients by maximum grade: 1
[3]; 800 mg (N=7), grade 1
  Anorexia, treatment-related, patients by maximum grade: 3
  Dysgeusia, treatment-related, patients by maximum grade: 1
  Electrocardiogram QT prolongation, treatment-related, patients by maximum grade: 1
  Epistaxis, treatment-related, patients by maximum grade: 1
  Fatigue, treatment-related, patients by maximum grade: 1
  Hypokalemia, treatment-related, patients by maximum grade: 1
  Nausea, treatment-related, patients by maximum grade: 4
  Vomiting, treatment-related, patients by maximum grade: 2
  Weight decrease, treatment-related, patients by maximum grade: 1
[3]; 800 mg (N=7), grade 2
  AST increase, treatment-related, patients by maximum grade: 1
  Anorexia, treatment-related, patients by maximum grade: 1
  Diarrhea, treatment-related, patients by maximum grade: 1
  Dysgeusia, treatment-related, patients by maximum grade: 1
  Fatigue, treatment-related, patients by maximum grade: 3
  Nausea, treatment-related, patients by maximum grade: 2
  Vomiting, treatment-related, patients by maximum grade: 2
  Weight decrease, treatment-related, patients by maximum grade: 1
[3]; 800 mg (N=7), grade 3
  ALT increase, treatment-related, patients by maximum grade: 1
  Fatigue, treatment-related, patients by maximum grade: 1
  Nausea, treatment-related, patients by maximum grade: 1
  Vomiting, treatment-related, patients by maximum grade: 1
[3]; 800 mg dose level, first cycle
  Evaluable patients sustaining a DLT: 1 of 6
[3]; 68 cycles
  AST abnormalities, share of all administered cycles: 21%
[3]; N=19
  Patients who omitted doses due to treatment-related AEs: 21%
  Patients who underwent dose reductions due to treatment-related AEs: 21%
[3]; Total (N=19), grade 1
  ALT increase, treatment-related, patients by maximum grade: 2
  AST increase, treatment-related, patients by maximum grade: 1
  Anemia, treatment-related, patients by maximum grade: 1
  Anorexia, treatment-related, patients by maximum grade: 4
  Arrhythmia, treatment-related, patients by maximum grade: 1
  Depression, treatment-related, patients by maximum grade: 1
  Diarrhea, treatment-related, patients by maximum grade: 1
  Dysgeusia, treatment-related, patients by maximum grade: 3
  Electrocardiogram QT prolongation, treatment-related, patients by maximum grade: 1
  Epistaxis, treatment-related, patients by maximum grade: 1
  Fatigue, treatment-related, patients by maximum grade: 3
  Hypokalemia, treatment-related, patients by maximum grade: 1
  Nausea, treatment-related, patients by maximum grade: 8
  Thrombocytopenia, treatment-related, patients by maximum grade: 1
  Vomiting, treatment-related, patients by maximum grade: 4
  Weight decrease, treatment-related, patients by maximum grade: 1
[3]; Total (N=19), grade 2
  Anorexia, treatment-related, patients by maximum grade: 1
  Diarrhea, treatment-related, patients by maximum grade: 1
  Dysgeusia, treatment-related, patients by maximum grade: 1
  Fatigue, treatment-related, patients by maximum grade: 4
  Nausea, treatment-related, patients by maximum grade: 4
  Vomiting, treatment-related, patients by maximum grade: 2
  Weight decrease, treatment-related, patients by maximum grade: 1
[3]; Total (N=19), grade 3
  Fatigue, treatment-related, patients by maximum grade: 1
  Nausea, treatment-related, patients by maximum grade: 1
  Vomiting, treatment-related, patients by maximum grade: 1
[3]; all dose levels
  Grade 4 treatment-related adverse events: No grade 4 treatment-related adverse event
  Treatment-related deaths: No treatment-related deaths
[3]; all grades, N=19
  Anemia regardless of causality, patients: 89%
  GGT elevation regardless of causality, patients: 80%
  Hypermagnesemia, patients: 26%
  Hypokalemia, patients: 58%
  Hyponatremia, patients: 58%
  Lymphopenia, patients: 89%
  Neutropenia, patients: 21%
[3]; all patients (N=19)
  Grade 1-2 dysgeusia, patients: 21%
  Patients with SAEs unrelated to treatment: 37%
  Patients with treatment-related SAE: 11%
  Treatment-related anorexia, irrespective of grade, patients: 26%
  Treatment-related fatigue, irrespective of grade, patients: 42%
  Treatment-related nausea, irrespective of grade, patients: 68%
  Treatment-related vomiting, irrespective of grade, patients: 37%
[3]; all patients (N=19), both patients in 800 mg cohort
  Number of treatment-related serious adverse events (SAE): 3
[3]; [5]
  Anorexia, irrespective of causality and grade, share of administered cycles: 31%
  Fatigue, irrespective of causality and grade, share of administered cycles: 40%
  Grade 3 fatigue, number of treatment cycles: 3 treatment cycles
  Nausea, irrespective of causality and grade, share of administered cycles: 60%
[3]; grade 1, N=19
  Hypokalemia, patients: 47%
  Hyponatremia, patients: 47%
[3]; grade 1-2, N=19
  Leukopenia, patients: 37%
  Thrombocytopenia, patients: 37%
[3]; grade 2, N=19
  Anemia regardless of causality, patients: 47%
  Lymphopenia, patients: 42%
[3]; grade 3, N=19
  Anemia regardless of causality, patients: 11%
  GGT elevation, patients: 11%
  Hypokalemia, patients: 11%
  Hyponatremia, patients: 11%
  Lymphopenia, patients: 21%
[3]; once-daily days 1-5 every 14 days, up to 800 mg
  Maximum tolerated dose (MTD): not reached
[3]; orally once-daily on days 1-5 every 14 days
  Recommended phase II dose (RP2D): 600 mg
[4]
  Apoptosis signalling (Bim, Bax, Caspases 3, 8 and 9 up; Bcl-xL down): pro-apoptotic signals were seen
